pIC50: −log10 of the molar value. ≈ marks a conversion by molar mass, not a printed value.
Legend:
[1] = test system: Cryptococcus neoformans; assay: Antifungal activity against Cryptococcus neoformans ATCC 24067 after 48 to 72 hrs by broth microdilution method; type: functional
Summary of the method: (§1)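 CLSI M27-A3 broth microdilution. Isolates subcultured twice on SDA, 48 h at 35°C. Saline suspension adjusted to 70% transmittance at 530 nm, then diluted to 1-5 x10^3 cells/mL in RPMI with L-glutamine, 0.165 M MOPS, pH 7.0. Compounds in DMSO, tested at […]. 35°C for 48-72 h. MIC read visually as the lowest concentration giving an optically clear well.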

[2] = test system: Vero; assay: Cytotoxicity against African green monkey Vero cells assessed as cell viability measured after 48 hrs by MTT assay; type: cell-based; details: Chlorocebus sabaeus
Summary of the method: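 VERO cells in D-MEM with 5% FBS, used up to 20 passages. Seeded 1 x 10^4 cells/well, pre-incubated 24 h at 37°C. Exposed 48 h at 37°C, 5% CO2, to eight nonserial dilutions from 100 to 0.0128 µM, with 0.5% DMSO control. MTT reduction read-out, corrected for background and blank. IC50 reported as median with 95% CI. Triplicate, two independent experiments.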

[3] = Cytotoxicity against C57BL/6 mouse peritoneal macrophages assessed as cell viability measured after 48 hrs by MTT assay; type: cell-based; details: C57BL/6, Peritoneal macrophage cell
Summary of the method: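 Thioglycollate-elicited peritoneal macrophages from male C57BL/6 mice, 6–8 weeks old, in RPMI with 10% FBS. Seeded 1 x 10^5 cells/well, pre-incubated 24 h at 37°C. Exposed 48 h at 37°C, 5% CO2, to eight nonserial dilutions from 100 to 0.0128 µM, with 0.5% DMSO control. MTT read-out, % inhibition versus DMSO control. IC50 reported as median with 95% CI. Triplicate, two independent experiments.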

[4] = Selectivity index, ratio of IC50 for African green monkey Vero cells to MIC for Cryptococcus neoformans ATCC 24067; type: toxicity, cell-based
[5] = Selectivity index, ratio of IC50 for C57BL/6 mouse peritoneal macrophages to MIC for Cryptococcus neoformans ATCC 24067
Summary of the method: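 SI = IC50/MIC. Thioglycollate-elicited peritoneal macrophages from C57BL/6 mice are seeded at 1 x 10^5/well. They are exposed for 48 h at 37°C to eight concentrations from 100 to 0.0128 µM. Viability read by MTT versus 0.5% DMSO control, triplicate in two experiments.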

[6] = test system: Cryptococcus bacillisporus; assay: Antifungal activity against Cryptococcus gattii ATCC 32608 after 48 to 72 hrs by broth microdilution method; type: functional
Summary of the method: (§2)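 CLSI M27-A3 broth microdilution in RPMI with L-glutamine, buffered to pH 7.0 with 0.165 M MOPS. Colonies grown twice on SDA, 48 h at 35°C. Inoculum set to 70% transmittance at 530 nm, then diluted to 1-5 x10^3 cells/mL. Test agents dissolved in DMSO, serially diluted, tested at 0.1 to 62.5 µM. Plates held at 35°C for 48-72 h. MIC is the lowest concentration giving an optically clear well, read visually against drug-free growth controls.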

[7] = test system: Cryptococcus gattii species complex; assay: Antifungal activity against Cryptococcus gattii 23/10993 after 48 to 72 hrs by broth microdilution method; type: functional, Cryptococcus bacillisporus; summary of the method: as §2
[8] = test system: Cryptococcus neoformans; assay: Ratio of compound MIC for Cryptococcus neoformans 5396 in presence of amphotericin B to compound MIC for Cryptococcus neoformans 5396 in absence of amphotericin B by checkerboard microtiter test; type: functional
Summary of the method: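 Checkerboard microdilution: eight two-fold dilutions of test compound (0.11 to 15.6 µM) crossed with amphotericin B (0.025 to 3.9 µM, in DMSO) or fluconazole (0.48 to 62.5 µM, in water). Inoculum per CLSI M27-A3 in RPMI-MOPS pH 7.0, 1-5 x10^3 cells/mL. Growth 48 to 72 h. Effective MIC is the combination concentration giving complete inhibition. FICs derived from MICs in combination versus alone.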

[9] = test system: Cryptococcus gattii species complex; assay: Antifungal activity against Cryptococcus gattii L28/02 after 48 to 72 hrs by broth microdilution method; type: functional, Cryptococcus bacillisporus; summary of the method: as §2
[10] = test system: Cryptococcus gattii species complex; assay: Antifungal activity against Cryptococcus gattii 547/OTTI-97-PI-10 after 48 to 72 hrs by broth microdilution method; type: functional, Cryptococcus bacillisporus; summary of the method: as §2
[11] = test system: Cryptococcus gattii species complex; assay: Antifungal activity against Cryptococcus gattii 135L/03 after 48 to 72 hrs by broth microdilution method; type: functional, Cryptococcus bacillisporus; summary of the method: as §2
[12] = test system: Cryptococcus gattii species complex; assay: Antifungal activity against Cryptococcus gattii 196L/03 after 48 to 72 hrs by broth microdilution method; type: functional, Cryptococcus bacillisporus; summary of the method: as §2
[13] = test system: Cryptococcus gattii species complex; assay: Antifungal activity against Cryptococcus gattii L27/01 after 48 to 72 hrs by broth microdilution method; type: functional, Cryptococcus bacillisporus; summary of the method: as §2
[14] = test system: Cryptococcus gattii species complex; assay: Antifungal activity against Cryptococcus gattii ICB181 after 48 to 72 hrs by broth microdilution method; type: functional, Cryptococcus bacillisporus; summary of the method: as §2
[15] = test system: Cryptococcus gattii species complex; assay: Antifungal activity against Cryptococcus gattii L24/01 after 48 to 72 hrs by broth microdilution method; type: functional, Cryptococcus bacillisporus; summary of the method: as §2
[16] = test system: Cryptococcus gattii species complex; assay: Antifungal activity against Cryptococcus gattii LMM818 after 48 to 72 hrs by broth microdilution method; type: functional, Cryptococcus bacillisporus; summary of the method: as §2
[17] = test system: Cryptococcus gattii species complex; assay: Antifungal activity against Cryptococcus gattii 1913ER after 48 to 72 hrs by broth microdilution method; type: functional, Cryptococcus bacillisporus; summary of the method: as §2
[18] = test system: Cryptococcus neoformans; assay: Antifungal activity against Cryptococcus neoformans ATCC 28957 after 48 to 72 hrs by broth microdilution method; type: functional; summary of the method: as §1
[19] = test system: Cryptococcus neoformans; assay: Antifungal activity against Cryptococcus neoformans ATCC 62066 after 48 to 72 hrs by broth microdilution method; type: functional
[20] = test system: Cryptococcus neoformans; assay: Antifungal activity against Cryptococcus neoformans CN31 after 48 to 72 hrs by broth microdilution method; type: functional; summary of the method: as §1
[21] = test system: Cryptococcus neoformans; assay: Antifungal activity against Cryptococcus neoformans 96806 after 48 to 72 hrs by broth microdilution method; type: functional; summary of the method: as §1
[22] = test system: Cryptococcus neoformans; assay: Antifungal activity against Cryptococcus neoformans 5396 after 48 to 72 hrs by broth microdilution method; type: functional; summary of the method: as §1
[23] = test system: Cryptococcus neoformans; assay: Antifungal activity against Cryptococcus neoformans LMM820 after 48 to 72 hrs by broth microdilution method; type: functional; summary of the method: as §1
[24] = test system: Cryptococcus neoformans; assay: Antifungal activity against Cryptococcus neoformans F10 after 48 to 72 hrs by broth microdilution method; type: functional; summary of the method: as §1
[25] = test system: Cryptococcus neoformans; assay: Antifungal activity against Cryptococcus neoformans 28JF after 48 to 72 hrs by broth microdilution method; type: functional; summary of the method: as §1
[26] = test system: Cryptococcus neoformans; assay: Antifungal activity against Cryptococcus neoformans VM-MCMMPI after 48 to 72 hrs by broth microdilution method; type: functional; summary of the method: as §1
[27] = test system: Cryptococcus neoformans; assay: Antifungal activity against Cryptococcus neoformans 27JF after 48 to 72 hrs by broth microdilution method; type: functional; summary of the method: as §1
[28] = test system: Cryptococcus neoformans; assay: Antifungal activity against Cryptococcus neoformans WP after 48 to 72 hrs by broth microdilution method; type: functional; summary of the method: as §1

**Q.** Which MIC [1] does the source give for C(=N\Nc1nc(-c2ccccc2)cs1)/C1CCCCC1 here?
**A.** The MIC was 0.9 µM (≈ 0.257 µg/mL).

**Q.** What about the pIC50 [2] of the same molecule?
**A.** The pIC50 was < 4.00.

**Q.** And the pIC50 [3]?
**A.** Its pIC50 is < 4.00.

**Q.** What about the selectivity ratio [4] of the same molecule?
**A.** The selectivity ratio was 111.

**Q.** And the Ratio [5]?
**A.** Its Ratio is 111.

**Q.** What about the MFC [6] of the same molecule?
**A.** Its MFC is 1.9 µM (≈ 0.542 µg/mL).

**Q.** And the MIC [6]?
**A.** Its MIC is 1.4 µM (≈ 0.4 µg/mL).

**Q.** And the MFC [7]?
**A.** Its MFC is 7.8 µM (≈ 2.23 µg/mL).

**Q.** What about the MIC [7] of the same molecule?
**A.** The MIC was 1.9 µM (≈ 0.542 µg/mL).

**Q.** And the “fractional inhibitory concentration index (FICI)” value [8]?
**A.** Its value is 1.15.

**Q.** And the MFC [9]?
**A.** Its MFC is 7.8 µM (≈ 2.23 µg/mL).

**Q.** What about the MIC [9] of the same molecule?
**A.** The MIC was 1.9 µM (≈ 0.542 µg/mL).

**Q.** What about the MFC [10] of the same molecule?
**A.** The MFC was 7.8 µM (≈ 2.23 µg/mL).

**Q.** And the MIC [10]?
**A.** Its MIC is 1.9 µM (≈ 0.542 µg/mL).

**Q.** And the MFC [11]?
**A.** The MFC was 3.9 µM (≈ 1.11 µg/mL).

**Q.** What about the MIC [11] of the same molecule?
**A.** The MIC was 1.9 µM (≈ 0.542 µg/mL).

**Q.** And the MFC [12]?
**A.** Its MFC is 3.9 µM (≈ 1.11 µg/mL).

**Q.** What about the MIC [12] of the same molecule?
**A.** The MIC was 1.4 µM (≈ 0.4 µg/mL).

**Q.** What about the MFC [13] of the same molecule?
**A.** The MFC was 1.9 µM (≈ 0.542 µg/mL).

**Q.** What about the MIC [13] of the same molecule?
**A.** Its MIC is 1 µM (≈ 0.285 µg/mL).

**Q.** And the MFC [14]?
**A.** The MFC was 3.9 µM (≈ 1.11 µg/mL).

**Q.** And the MIC [14]?
**A.** The MIC was 0.7 µM (≈ 0.2 µg/mL).

**Q.** And the MFC [15]?
**A.** Its MFC is 3.9 µM (≈ 1.11 µg/mL).

**Q.** What about the MIC [15] of the same molecule?
**A.** The MIC was 1.4 µM (≈ 0.4 µg/mL).

**Q.** What about the MFC [16] of the same molecule?
**A.** The MFC was 3.9 µM (≈ 1.11 µg/mL).

**Q.** And the MIC [16]?
**A.** The MIC was 2.2 µM (≈ 0.628 µg/mL).

**Q.** What about the MFC [17] of the same molecule?
**A.** Its MFC is 7.8 µM (≈ 2.23 µg/mL).

**Q.** And the MIC [17]?
**A.** The MIC was 1.4 µM (≈ 0.4 µg/mL).

**Q.** And the MFC [18]?
**A.** Its MFC is 7.8 µM (≈ 2.23 µg/mL).

**Q.** And the MIC [18]?
**A.** The MIC was 1.2 µM (≈ 0.342 µg/mL).

**Q.** What about the MFC [19] of the same molecule?
**A.** Its MFC is 7.8 µM (≈ 2.23 µg/mL).

**Q.** What about the MIC [19] of the same molecule?
**A.** The MIC was 1.2 µM (≈ 0.342 µg/mL).

**Q.** And the MFC [20]?
**A.** Its MFC is 1.9 µM (≈ 0.542 µg/mL).

**Q.** And the MIC [20]?
**A.** Its MIC is 1.4 µM (≈ 0.4 µg/mL).

**Q.** What about the MFC [21] of the same molecule?
**A.** Its MFC is 3.9 µM (≈ 1.11 µg/mL).

**Q.** What about the MIC [21] of the same molecule?
**A.** Its MIC is 1.9 µM (≈ 0.542 µg/mL).

**Q.** And the MFC [22]?
**A.** Its MFC is 1.9 µM (≈ 0.542 µg/mL).

**Q.** What about the MIC [22] of the same molecule?
**A.** Its MIC is 1.4 µM (≈ 0.4 µg/mL).

**Q.** And the MFC [23]?
**A.** Its MFC is 1.9 µM (≈ 0.542 µg/mL).

**Q.** What about the MIC [23] of the same molecule?
**A.** Its MIC is 1.7 µM (≈ 0.485 µg/mL).

**Q.** What about the MFC [24] of the same molecule?
**A.** Its MFC is 3.9 µM (≈ 1.11 µg/mL).

**Q.** What about the MIC [24] of the same molecule?
**A.** The MIC was 1.7 µM (≈ 0.485 µg/mL).

**Q.** And the MFC [25]?
**A.** The MFC was 7.8 µM (≈ 2.23 µg/mL).

**Q.** What about the MIC [25] of the same molecule?
**A.** The MIC was 2.7 µM (≈ 0.771 µg/mL).

**Q.** And the MFC [26]?
**A.** Its MFC is 3.9 µM (≈ 1.11 µg/mL).

**Q.** And the MIC [26]?
**A.** The MIC was 1.4 µM (≈ 0.4 µg/mL).

**Q.** What about the MFC [27] of the same molecule?
**A.** The MFC was 7.8 µM (≈ 2.23 µg/mL).

**Q.** And the MIC [27]?
**A.** The MIC was 2.4 µM (≈ 0.685 µg/mL).

**Q.** And the MFC [28]?
**A.** The MFC was 3.9 µM (≈ 1.11 µg/mL).

**Q.** What about the MIC [28] of the same molecule?
**A.** Its MIC is 2.2 µM (≈ 0.628 µg/mL).

From ChEMBL document CHEMBL3616437, “Thiazole compounds with activity against Cryptococcus gattii and Cryptococcus neoformans in vitro” (Eur J Med Chem, 2015)
